Source: ChEMBL document CHEMBL1127538, “Anti-HIV michellamines from Ancistrocladus korupensis” (J Med Chem, 1994)

How the values were obtained:
Assay type in all cases: functional, cell-based
CEM-SS [1] = assay: Anticytopathic activity was measured against HIV-1(RF strain) in CEM-SS human lymphoblastoid target cells
How it was run: (§1)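 Cell lines in RPMI 1640 without phenol red, with 5% fetal bovine serum, 2 mM L-glutamine and 50 µg/mL gentamicin, at 37 °C and 5% CO2. Seeded at 5 × 10^5 cells/well and infected with pretitered virus at MOI 0.01-0.05, chosen for complete cell killing by day 6. Half-log aqueous dilutions of acetate salts tested in triplicate. XTT formazan read after 6 days; EC50 is 50% inhibition of virus-induced killing.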

CEM-SS [2] = assay: Anticytopathic activity was measured against HIV-2(CBL-20 strain) in CEM-SS human lymphoblastoid target cells; how it was run: as §1
C-344 cell line [3] = assay: Anti -HIV activity was measured against C-344/HIV-1(RF); settings: Homo sapiens; how it was run: as §1
C-344 cell line [4] = assay: Cytotoxicity was measured against C-344/HIV-1(RF); settings: Homo sapiens
How it was run: (§2)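 Cytotoxicity was measured in cells-plus-drug control wells run alongside the antiviral assay. Serial half-log dilutions of acetate salts were tested in triplicate. After 6 days at 37 °C, viability was read spectrophotometrically by XTT reduction to soluble formazan. IC50 is the concentration giving a 50% decrease in viable cell number.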

C8166 [5] = assay: Cytotoxicity was measured against C8166/HIV-1(RF); settings: Homo sapiens; how it was run: as §2
C8166 [6] = assay: Anti -HIV activity was measured against C8166/HIV-1(RF); settings: Homo sapiens; how it was run: as §1
CEM-SS [7] = assay: Cytotoxicity was measured against CEM-SS/HIV-1 (NIH-DZ); settings: Homo sapiens; how it was run: as §2
CEM-SS [8] = assay: Cytotoxicity was measured against CEM-SS/HIV-1 (RF); settings: Homo sapiens; how it was run: as §2
CEM-SS [9] = assay: Anti -HIV activity was measured against CEM-SS/HIV-1 (NIH-DZ); settings: Homo sapiens; how it was run: as §1
CEM-SS [10] = assay: Anti-HIV activity was measured against HIV-1 Lymphotropic 205 clinical isolates in CEM-SS cells; settings: Homo sapiens; how it was run: as §1
CEM-SS [11] = assay: Anti-HIV activity was measured against HIV-1 Lymphotropic G clinical isolates in CEM-SS cells; settings: Homo sapiens; how it was run: as §1
CEM-SS [12] = assay: Anti-HIV activity was measured against HIV-1 Lymphotropic MCK clinical isolates in CEM-SS cells; settings: Homo sapiens; how it was run: as §1
CEM-SS [13] = assay: Anti-HIV activity was measured against HIV-1 Lymphotropic PM16 clinical isolates in CEM-SS cells; settings: Homo sapiens; how it was run: as §1
CEM-SS [14] = assay: Anti-HIV activity was measured against HIV-1 Promonocytropic 214 clinical isolates in CEM-SS cells; settings: Homo sapiens; how it was run: as §1
CEM-SS [15] = assay: Anti-HIV activity was measured against HIV-1 Promonocytropic MN clinical isolates in CEM-SS cells; settings: Homo sapiens; how it was run: as §1
CEM-SS [16] = assay: Anti-HIV activity was measured against HIV-1 Promonocytropic SKI clinical isolates in CEM-SS cells; settings: Homo sapiens; how it was run: as §1
CEM-SS [17] = assay: Anti-HIV activity was measured against HIV-1 Promonocytropic TPI clinical isolates in CEM-SS cells; settings: Homo sapiens; how it was run: as §1
CEM-SS [18] = assay: Anti-HIV activity was measured against HIV-1,LAV laboratory strains in CEM-SS cells; settings: Homo sapiens; how it was run: as §1
CEM-SS [19] = assay: Anti-HIV activity was measured against HIV-1,RF laboratory strains in CEM-SS cells; settings: Homo sapiens; how it was run: as §1
CEM-SS [20] = assay: Anti-HIV activity was measured against HIV-2 CBL-20 laboratory strains in CEM-SS cells; settings: Homo sapiens; how it was run: as §1
CEM-SS [21] = assay: Anti-HIV activity was measured against HIV-2 MS laboratory strains in CEM-SS cells; settings: Homo sapiens; how it was run: as §1
CEM-SS [22] = assay: Anti-HIV activity was measured against HIV-2 NIH-DZ strain laboratory strains in CEM-SS cells; settings: Homo sapiens; how it was run: as §1
CEM-SS [23] = assay: Anti-HIV activity was measured against HIV-2 ROD strain laboratory strains in CEM-SS cells; settings: Homo sapiens; how it was run: as §1
CCRF-CEM [24] = assay: Anti -HIV activity was measured against 174*CEM/HIV-1(IIIB); settings: Homo sapiens; how it was run: as §1
CCRF-CEM [25] = assay: Cytotoxicity was measured against 174*CEM/HIV-1(IIIB); settings: Homo sapiens; how it was run: as §2
MT2 [26] = assay: Anti -HIV activity was measured against MT-2/HIV-1(RF); settings: Homo sapiens
How it was run: (§3)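 MT-2 cells (RPMI 1640 without phenol red, 5% FBS, 2 mM L-glutamine, 50 µg/mL gentamicin; 37 °C, 5% CO2) seeded at 5 × 10^5 cells/well and infected at an MOI pretitered for complete cell killing by day 6 (MOI 0.01-0.05). Serial half-log aqueous dilutions of acetate salt added in triplicate. After 6 days at 37 °C, viability read by XTT formazan. EC50 = 50% inhibition of virus-induced killing.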

MT2 [27] = assay: Anti -HIV activity was measured against MT-2/HIV-2(NIH-DZ); settings: Homo sapiens; how it was run: as §3
MT2 [28] = assay: Anti-HIV activity was measured against drug resistant HIV-1 A17 in MT-2 cells; settings: Homo sapiens; how it was run: as §3
MT2 [29] = assay: Anti-HIV activity was measured against drug resistant HIV-1 G9106 in MT-2 cells; settings: Homo sapiens; how it was run: as §3
LDV-7 cell line [30] = assay: Anti -HIV activity was measured against LDV-7/HIV-1(RF); settings: Homo sapiens; how it was run: as §1
LDV-7 cell line [31] = assay: Cytotoxicity was measured against LDV-7/HIV-1(RF); settings: Homo sapiens; how it was run: as §2
MT2 [32] = assay: Cytotoxicity was measured against MT-2/HIV-1(RF).; settings: Homo sapiens; how it was run: as §2
MT2 [33] = assay: Cytotoxicity was measured against MT-2/HIV-2(NIH-DZ); settings: Homo sapiens; how it was run: as §2
PMC [34] = assay: Cytotoxicity was measured against PMCs/HIV-1(Ba-L); settings: Homo sapiens
PMC [35] = assay: Anti -HIV activity was measured against PMCs/HIV-1(Ba-L); settings: Homo sapiens
How it was run: (§4)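 Lymphocytes and macrophages were isolated fresh from donor whole blood by Ficoll-Hypaque centrifugation. They were infected at an MOI giving maximal virus production by day 6 and treated with half-log dilutions of acetate salts in triplicate. After 6 days at 37 °C, RT activity or p24 core protein was quantified in cell-free supernatants. EC50 is 50% inhibition of virus production.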

PBL [36] = assay: Anti -HIV activity was measured against PBLs/HIV-1 (WEJO); settings: Homo sapiens; how it was run: as §4
PBL [37] = assay: Cytotoxicity was measured against PBLs/HIV-1 (WEJO); settings: Homo sapiens
CEM-SS [38] = assay: Anti-HIV activity was measured against HIV-1,IIIB laboratory strains in CEM-SS cells; settings: Homo sapiens; how it was run: as §1
AA5 [39] = assay: Anti -HIV activity was measured against AA5/HIV-1(IIIB); settings: Homo sapiens; how it was run: as §1
CEM-SS [40] = assay: Anti -HIV activity was measured against CEM-SS/HIV-1 (RF); settings: Homo sapiens; how it was run: as §1
AA5 [41] = assay: Cytotoxicity was measured against AA5/HIV-1(IIIB); settings: Homo sapiens; how it was run: as §2

COc1cc(C)cc2c(-c3c(O)cc(O)c4c3C[C@@H](C)N[C@@H]4C)cc(-c3cc(-c4c(O)cc(O)c5c4C[C@@H](C)N[C@@H]5C)c4cc(C)cc(OC)c4c3O)c(O)c12 (stereo in doubt; form 2) [MICHELLAMINE A]
EC50 (CEM-SS [1]; cem-ss): 13 µM

COc1cc(C)cc2c(-c3c(O)cc(O)c4c3C[C@@H](C)N[C@@H]4C)cc(-c3cc(-c4c(O)cc(O)c5c4C[C@@H](C)N[C@@H]5C)c4cc(C)cc(OC)c4c3O)c(O)c12 (stereo in doubt; form 1) [MICHELLAMINE A]
EC50 (CEM-SS [1]; Homo sapiens, CEM-SS): 10 µM | EC50 (CEM-SS [2]): 10 µM

COc1cc(C)cc2c(-c3c(O)cc(O)c4c3C[C@@H](C)N[C@@H]4C)cc(-c3cc(-c4c(O)cc(O)c5c4C[C@@H](C)N[C@@H]5C)c4cc(C)cc(OC)c4c3O)c(O)c12 (stereo in doubt; form 3) [MICHELLAMINE A]
EC50 (C-344 cell line [3]): 39 µM | IC50 (C-344 cell line [4]): 160 µM | IC50 (C8166 [5]): > 240 µM | EC50 (C8166 [6]): 88 µM | IC50 (CEM-SS [7]): 42 µM | IC50 (CEM-SS [8]): 120 µM | EC50 (CEM-SS [9]): 1 µM | EC50 (CEM-SS [10]): 11 µM | EC50 (CEM-SS [11]): 3 µM | EC50 (CEM-SS [12]): 3 µM | EC50 (CEM-SS [13]): 12 µM | EC50 (CEM-SS [14]): 10 µM | EC50 (CEM-SS [15]): 13 µM | EC50 (CEM-SS [16]): 12 µM | EC50 (CEM-SS [17]): 6 µM | EC50 (CEM-SS [18]): 4 µM | EC50 (CEM-SS [19]): 12 µM | EC50 (CEM-SS [20]): 2 µM | EC50 (CEM-SS [21]): 7 µM | EC50 (CEM-SS [22]): 5 µM | EC50 (CEM-SS [23]): 18 µM | EC50 (CEM-SS [2]): 2 µM | EC50 (CCRF-CEM [24]): 23 µM | IC50 (CCRF-CEM [25]): > 125 µM | EC50 (MT2 [26]): 40 µM | EC50 (MT2 [27]): 6 µM | EC50 (MT2 [28]): 9 µM | EC50 (MT2 [29]): 5 µM | EC50 (LDV-7 cell line [30]): 13 µM | IC50 (LDV-7 cell line [31]): 100 µM | IC50 (MT2 [32]): 200 µM | IC50 (MT2 [33]): 100 µM | IC50 (PMC [34]): > 240 µM | EC50 (PMC [35]): 10 µM | EC50 (PBL [36]): 5 µM | IC50 (PBL [37]): > 240 µM | EC50 (CEM-SS [38]): 1 µM | EC50 (AA5 [39]): 33 µM | EC50 (CEM-SS [40]): 13 µM | IC50 (AA5 [41]): > 125 µM
